# Measured values taken from ChEMBL document CHEMBL3124926, “Identification of highly efficacious glucocorticoid receptor agonists with a potential for reduced clinical bone side effects” (J Med Chem, 2014).
# Legend:
# Glucocorticoid receptor [1] = target: T1, Glucocorticoid receptor (Homo sapiens, UniProt P04150); test: Transrepression activity at glucocorticoid receptor in human fibroblasts assessed as inhibition of IL-1-induced IL-6 production after 18 to 24 hrs
# T1 sequence (P04150 whole entry): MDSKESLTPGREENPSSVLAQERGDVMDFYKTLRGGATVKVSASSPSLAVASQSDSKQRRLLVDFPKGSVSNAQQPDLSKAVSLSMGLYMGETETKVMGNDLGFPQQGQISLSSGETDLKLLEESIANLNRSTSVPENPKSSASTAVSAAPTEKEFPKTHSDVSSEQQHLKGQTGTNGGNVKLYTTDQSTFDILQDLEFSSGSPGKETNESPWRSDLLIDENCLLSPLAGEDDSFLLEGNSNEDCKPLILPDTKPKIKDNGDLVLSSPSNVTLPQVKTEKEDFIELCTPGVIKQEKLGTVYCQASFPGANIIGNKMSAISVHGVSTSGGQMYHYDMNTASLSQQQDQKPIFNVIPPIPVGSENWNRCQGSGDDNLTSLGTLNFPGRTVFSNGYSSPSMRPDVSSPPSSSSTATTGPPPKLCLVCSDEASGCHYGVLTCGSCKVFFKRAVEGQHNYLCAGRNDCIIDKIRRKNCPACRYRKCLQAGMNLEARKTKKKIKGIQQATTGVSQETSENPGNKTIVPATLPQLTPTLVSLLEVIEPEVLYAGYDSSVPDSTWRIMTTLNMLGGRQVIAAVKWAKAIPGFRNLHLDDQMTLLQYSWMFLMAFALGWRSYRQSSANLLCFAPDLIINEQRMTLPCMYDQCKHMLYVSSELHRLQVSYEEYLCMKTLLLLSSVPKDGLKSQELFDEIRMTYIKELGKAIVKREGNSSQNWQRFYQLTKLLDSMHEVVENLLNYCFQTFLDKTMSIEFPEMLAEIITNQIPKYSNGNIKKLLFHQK
# Method in brief: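 Human foreskin fibroblasts grown in Iscove's medium with 10% charcoal/dextran-treated FBS, plated at 20000/well two days before. Medium replaced, then compound (0.4% DMSO final) and recombinant human IL-1 (1 ng/mL final) added. 18–24 h at 37 °C; IL-6 in medium quantified by electrochemiluminescence, DELFIA or ELISA. IC50 by four-parameter fit of duplicate 11-point curves. Efficacy relative to dexamethasone (100%); top concentration 2 μM.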
# Glucocorticoid receptor [2] = target: T1, Glucocorticoid receptor; test: Competitive binding affinity to glucocorticoid receptor (unknown origin) expressed in baculovirus-infected cell system after 1 hr by fluorescence polarization assay in presence of tetramethylrhodamine-labeled dexamethasone
# Method in brief: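 Lysates of baculovirus-infected insect cells co-expressing receptor with HSP-70, HSP-90 and p23 (GR diluted 300-fold, MR 17-fold). Probe 5 nM tetramethylrhodamine-dexamethasone in TES/KCl/molybdate/EDTA/CHAPS/glycerol/DTT buffer, pH 7.4, 1% DMSO. 1 h at room temperature in the dark; fluorescence polarization read (ex 550/em 580 nm). Background set with 2 μM dexamethasone. IC50 from duplicate 11-point curves, four-parameter fit, mean of at least two determinations.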
# Progesterone receptor = target: T2, Progesterone receptor (Homo sapiens, UniProt P06401); test: Competitive binding affinity to progesterone receptor (unknown origin) expressed in baculovirus-infected cell system after 1 hr by fluorescence polarization assay in presence of tetramethylrhodamine-labeled RU-486
# T2 sequence (P06401 whole entry): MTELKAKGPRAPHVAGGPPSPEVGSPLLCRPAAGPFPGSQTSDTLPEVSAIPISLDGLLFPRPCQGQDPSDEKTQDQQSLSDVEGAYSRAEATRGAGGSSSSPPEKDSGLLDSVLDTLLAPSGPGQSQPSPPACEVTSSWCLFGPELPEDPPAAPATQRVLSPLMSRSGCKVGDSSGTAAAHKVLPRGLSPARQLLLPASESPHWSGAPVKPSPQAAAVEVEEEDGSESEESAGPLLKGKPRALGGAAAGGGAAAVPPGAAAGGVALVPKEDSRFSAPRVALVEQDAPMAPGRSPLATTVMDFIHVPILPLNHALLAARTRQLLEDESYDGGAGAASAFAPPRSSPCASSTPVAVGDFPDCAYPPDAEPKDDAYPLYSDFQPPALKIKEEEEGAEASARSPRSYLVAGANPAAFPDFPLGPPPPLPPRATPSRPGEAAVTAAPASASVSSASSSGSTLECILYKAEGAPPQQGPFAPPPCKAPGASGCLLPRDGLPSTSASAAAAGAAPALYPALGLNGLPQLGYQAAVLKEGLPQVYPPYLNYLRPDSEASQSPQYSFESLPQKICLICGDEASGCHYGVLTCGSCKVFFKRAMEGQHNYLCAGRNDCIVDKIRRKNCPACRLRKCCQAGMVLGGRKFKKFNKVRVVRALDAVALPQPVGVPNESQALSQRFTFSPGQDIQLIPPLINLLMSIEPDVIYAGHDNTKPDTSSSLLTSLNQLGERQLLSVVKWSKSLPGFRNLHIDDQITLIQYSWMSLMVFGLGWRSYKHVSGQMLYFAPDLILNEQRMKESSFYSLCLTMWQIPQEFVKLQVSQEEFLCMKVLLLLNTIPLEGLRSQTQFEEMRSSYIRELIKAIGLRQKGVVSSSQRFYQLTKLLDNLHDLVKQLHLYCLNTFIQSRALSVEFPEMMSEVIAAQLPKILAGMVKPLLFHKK
# Method in brief: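 PR from lysate of insect cells infected with receptor baculovirus alone, diluted 13-fold. Probe 5 nM tetramethylrhodamine-labeled RU-486 in pH 7.4 TES/KCl/molybdate buffer with 1% DMSO. 1 h at room temperature in the dark, then fluorescence polarization (ex 550/em 580 nm). Background set with 2 μM RU-486. IC50 from duplicate 11-point curves, four-parameter logistic fit, mean of at least two determinations.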
# Mus musculus = test: Antiinflammatory activity in po dosed Balb/c mouse assessed as inhibition of LPS-induced TNFalpha production administered 60 mins prior to LPS challenge measured after 1 hr by […]; assay type: functional
# [3] = Cmax in B10.RIII mouse at 100 mg/kg, po; assay type: ADME, organism-based; design: dose 100 mg/kg, route oral; conditions: in vivo
# Method in brief: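 Plasma levels measured in satellite B10.RIII mice (n = 3) after a single 100 mg/kg oral dose.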
# [4] = Oral bioavailability in rat at 30 mg/kg; assay type: ADME, organism-based; conditions: in vivo
# [5] = Half life in rat at 5 mg/kg, iv and 30 mg/kg, po; assay type: ADME, organism-based; conditions: in vivo
# Method in brief: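 Rat PK: 5 mg/kg iv in 80/20 PEG/water and 30 mg/kg po in 80/18/2 PEG/water/Tween.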
# [6] = Permeability across human Caco2 cells; assay type: ADME, cell-based; conditions: Caco-2, read-out: permeability
# [7] = Aqueous solubility of the compound in buffer at pH 7; assay type: physicochemical
# [8] = Half life in rat at 2 mg/kg, iv and 30 mg/kg, po; assay type: ADME, organism-based; conditions: in vivo
# Method in brief: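 Rat PK: 2 mg/kg iv in 80/20 PEG/water and 30 mg/kg po in 80/18/2 PEG/water/Tween.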
IC50 (Glucocorticoid receptor [1]) [nM],IC50 (Glucocorticoid receptor [2]) [nM],IC50 (Progesterone receptor) [nM],Cmax [3] [µM],bioavailability [4] [%],half-life [5] [min],Papp [6] [×10⁻⁶ cm/s],solubility [7] [µg/mL],half-life [8] [min],SMILES,ED50 (Mus musculus) [mg/kg]
13,5,1700,–,–,–,–,–,–,CC(C)(CC(O)(Cc1cc2ncncc2[nH]1)C(F)(F)F)c1cc(Cl)cc2c1OCC2 (racemic),–
6,13,> 2000,–,–,–,–,–,–,Cc1ccc(F)cc1C(C)(C)CC(O)(Cc1cc2cc(-c3ccccc3)nnc2[nH]1)C(F)(F)F (racemic),–
19,8,> 2000,–,–,–,11,11,–,Cc1ccc(F)cc1C(C)(C)CC(O)(Cc1cc2ncncc2[nH]1)C(F)(F)F (racemic),–
16,7,> 2000,–,–,–,13,2,–,Cc1ccc(F)cc1C(C)(C)CC(O)(Cc1cc2nnccc2[nH]1)C(F)(F)F (racemic),–

# More lines, now with the values behind:
SMILES,IC50 (Glucocorticoid receptor [1]) [nM],IC50 (Glucocorticoid receptor [2]) [nM],IC50 (Progesterone receptor) [nM],Cmax [3] [µM],bioavailability [4] [%],half-life [5] [min],Papp [6] [×10⁻⁶ cm/s],solubility [7] [µg/mL],half-life [8] [min],ED50 (Mus musculus) [mg/kg]
Cc1ccc(F)cc1C(C)(C)C[C@@](O)(Cc1cc2ncncc2[nH]1)C(F)(F)F,13,4,> 2000,4.32,13,36,–,–,–,1
Cc1ccc(F)cc1C(C)(C)CC(O)(Cc1cc2nc(-c3cccnc3)ncc2[nH]1)C(F)(F)F (racemic),12,5,> 2000,–,–,–,–,–,–,–
CC(C)(CC(O)(Cc1cc2ncncc2[nH]1)C(F)(F)F)c1ccc(F)cc1O (racemic),9,5,880,–,–,–,–,–,–,–
Cc1ccc(F)cc1C(C)(C)CC(O)(Cc1cc2nc(N3CCS(=O)(=O)CC3)ncc2[nH]1)C(F)(F)F (racemic),19,8,> 2000,–,–,–,–,–,–,–
Cc1ccc(F)cc1C(C)(C)CC(O)(Cc1cc2nc(-c3ccccc3)ncc2[nH]1)C(F)(F)F (racemic),8,5,> 2000,–,–,–,–,–,–,–
Cc1ccc(F)cc1C(C)(C)C[C@@](O)(Cc1cc2nnccc2[nH]1)C(F)(F)F,9,5,> 2000,38.9,9,–,–,–,30,3
